From ChEMBL document CHEMBL1124265, “Effects of D-amino acid substitution on antagonist activities of angiotensin II analogues” (J Med Chem, 1988)

Assays:
[1] = biological target: Angiotensin II receptor (Homo sapiens) (UniProt P30556+P50052); test: In vitro angiotensin II-like activity, expressed as percent relative to angiotensin II, measured in the rabbit aorta strip assay; type: functional, tissue-based; settings: Oryctolagus cuniculus
Rattus norvegicus [2] = species on record: Rattus norvegicus; test: Dose required for the two fold increase in the dose of AII to produce the same elevation in blood pressure as in the control period.; type: functional
Outline: (§1)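 Rat blood pressure assay in vivo, using 250-g rats. ID50 is the antagonist dose, in ng/rat per min, that requires a twofold increase in the AII dose to give the same blood pressure rise as in the control period.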

Rattus norvegicus [3] = test: In vivo AII-like activity, expressed as percent activity relative to AII (angiotensin II), measured in rat blood pressure assay; type: functional
Outline: (§2)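 Rat blood pressure assay in vivo. Residual agonist activity is expressed as percent activity relative to AII.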

Rattus norvegicus [4] = test: Dose required for the two fold increase in the dose of AII to produce the same elevation in blood pressure as in the control period.(in vivo); type: functional; outline: as §1
Oryctolagus cuniculus [5] = species on record: Oryctolagus cuniculus; test: AII-like activity, expressed as percent activity relative to AII (angiotensin II), measured in rabbit aorta strip assay
Rattus norvegicus [6] = test: AII-like activity, expressed as percent relative to AII (angiotensin II) was measured in the in vivo rat blood pressure assay; type: functional; outline: as §2
Oryctolagus cuniculus [7] = species on record: Oryctolagus cuniculus; test: In vitro AII-like activity, expressed as percent activity relative to AII (angiotensin II), measured in rabbit aorta; type: functional
Oryctolagus cuniculus [8] = species on record: Oryctolagus cuniculus; test: AII-like activity, expressed as percent relative to AII (angiotensin II) was measured in the in vitro rabbit aorta strip assay; g = partial agonist at 10 ng/mL; type: functional; settings: filed as partial agonist
Rattus norvegicus [9] = test: In vivo AII-like activity, expressed as percent activity relative to AII (angiotensin II), measured in rat blood pressure assay; g = partial agonist at 10 ng/mL; type: functional, organism-based; settings: filed as partial agonist; outline: as §2
Oryctolagus cuniculus [10] = species on record: Oryctolagus cuniculus; test: pA2 value was determined in the range of competitive inhibition in the in vitro rabbit aorta strip assay; g = partial agonist at 10 ng/mL; type: functional; settings: filed as partial agonist

## CC[C@H](C)[C@H](NC(=O)[C@H](Cc1ccccc1)NC(=O)[C@@H](NC(=O)[C@H](CCCN=C(N)N)NC(=O)CNC)C(C)C)C(=O)N[C@@H](Cc1c[nH]cn1)C(=O)N1CCC[C@H]1C(=O)N[C@@H](Cc1ccc(O)cc1)C(=O)O
[1]
  Biological activity: -0%
Rattus norvegicus [2]
  ID50: 50 ng min-1 rat-1

## CC[C@H](C)[C@H](NC(=O)[C@@H]1CCCN1C(=O)[C@H](Cc1c[nH]cn1)NC(=O)[C@H](NC(=O)[C@H](Cc1ccc(O)cc1)NC(=O)[C@H](NC(=O)[C@H](CCCN=C(N)N)NC(=O)CNC)C(C)C)C(C)C)C(=O)O
[1]
  Biological activity: -0%
Rattus norvegicus [3]
  Biological activity: 0%
Rattus norvegicus [4]
  ID50: >1000 ng min-1 rat-1

## CC[C@H](C)[C@H](NC(=O)[C@H](Cc1ccc(O)cc1)NC(=O)[C@@H](NC(=O)[C@H](CCCN=C(N)N)NC(=O)CNC)C(C)C)C(=O)N[C@@H](Cc1c[nH]cn1)C(=O)N1CCC[C@H]1C(=O)N[C@@H](C)C(=O)O
[1]
  Biological activity: -0%
Rattus norvegicus [2]
  ID50: 15 ng min-1 rat-1

## CC[C@H](C)[C@H](NC(=O)[C@H]1CCCN1C(=O)[C@H](Cc1c[nH]cn1)NC(=O)[C@@H](NC(=O)[C@H](Cc1ccc(O)cc1)NC(=O)[C@@H](NC(=O)[C@H](CCCNC(=N)N)NC(=O)[C@@H](N)CC(=O)O)C(C)C)[C@@H](C)CC)C(=O)O
Oryctolagus cuniculus [5]
  Biological activity: 0.1%

## CC[C@H](C)[C@H](NC(=O)[C@@H]1CCCN1C(=O)[C@H](Cc1c[nH]cn1)NC(=O)[C@@H](NC(=O)[C@H](Cc1ccc(O)cc1)NC(=O)[C@@H](NC(=O)[C@H](CCCN=C(N)N)NC(=O)CNC)C(C)C)[C@@H](C)CC)C(=O)O
[1]
  Biological activity: -0%
Rattus norvegicus [4]
  ID50: 10 ng min-1 rat-1

## CC[C@H](C)[C@H](NC(=O)[C@H](Cc1ccc(O)cc1)NC(=O)[C@@H](NC(=O)[C@H](CCCN=C(N)N)NC(=O)CNC)C(C)C)C(=O)N[C@H](Cc1c[nH]cn1)C(=O)N1CCC[C@H]1C(=O)N[C@H](Cc1ccccc1)C(=O)O
[1]
  Biological activity: -0%
Rattus norvegicus [3]
  Biological activity: 0%
Rattus norvegicus [2]
  ID50: 0 ng min-1 rat-1

## CC[C@H](C)[C@H](NC(=O)[C@H](Cc1ccc(O)cc1)NC(=O)[C@@H](NC(=O)[C@H](CCCN=C(N)N)NC(=O)CNC)C(C)C)C(=O)N[C@@H](Cc1c[nH]cn1)C(=O)N1CCC[C@H]1C(=O)N[C@H](Cc1ccc(O)cc1)C(=O)O
[1]
  Biological activity: -0%
Rattus norvegicus [2]
  ID50: 20 ng min-1 rat-1

## CC[C@H](C)[C@H](NC(=O)[C@@H]1CCCN1C(=O)[C@H](Cc1c[nH]cn1)NC(=O)[C@@H](NC(=O)[C@H](Cc1ccc(O)cc1)NC(=O)[C@@H](NC(=O)[C@@H](CCCN=C(N)N)NC(=O)CNC)C(C)C)[C@@H](C)CC)C(=O)O
[1]
  Biological activity: -0%
Rattus norvegicus [4]
  ID50: 150 ng min-1 rat-1

## CC[C@H](C)[C@H](NC(=O)[C@H](Cc1ccc(O)cc1)NC(=O)[C@@H](NC(=O)[C@H](CCCNC(=N)N)NC(=O)C[C@@H](N)C(=O)O)C(C)C)C(=O)N[C@@H](Cc1c[nH]cn1)C(=O)N1CCC[C@H]1C(=O)N[C@@H](CC(C)C)C(=O)O
Rattus norvegicus [2]
  ID50: 15 ng min-1 rat-1

## CC[C@H](C)[C@H](NC(=O)[C@H](Cc1ccccc1)NC(=O)[C@@H](NC(=O)[C@H](CCCN=C(N)N)NC(=O)CNC)C(C)C)C(=O)N[C@@H](Cc1c[nH]cn1)C(=O)N1CCC[C@H]1C(=O)N[C@H](Cc1ccc(O)cc1)C(=O)O
[1]
  Biological activity: -0%
Rattus norvegicus [2]
  ID50: 25 ng min-1 rat-1

## CC[C@H](C)[C@H](NC(=O)[C@@H]1CCCN1C(=O)[C@@H](Cc1c[nH]cn1)NC(=O)[C@@H](NC(=O)[C@H](Cc1ccc(O)cc1)NC(=O)[C@@H](NC(=O)[C@H](CCCN=C(N)N)NC(=O)CNC)C(C)C)[C@@H](C)CC)C(=O)O
[1]
  Biological activity: -0%
Rattus norvegicus [6]
  Biological activity: 0%
Rattus norvegicus [4]
  ID50: >1000 ng min-1 rat-1

## CC[C@H](C)[C@H](NC(=O)[C@H](Cc1ccc(O)cc1)NC(=O)[C@@H](NC(=O)[C@H](CCCN=C(N)N)NC(=O)CNC)C(C)C)C(=O)N[C@@H](Cc1c[nH]cn1)C(=O)N1CCC[C@H]1C(=O)N[C@H](Cc1ccccc1)C(=O)O
Oryctolagus cuniculus [7]
  Biological activity: 0%
Rattus norvegicus [2]
  ID50: 12.5 ng min-1 rat-1

## CC[C@H](C)[C@H](NC(=O)[C@H](Cc1ccc(O)cc1)NC(=O)[C@@H](NC(=O)[C@H](CCCNC(=N)N)NC(=O)CNC)C(C)C)C(=O)N[C@@H](Cc1c[nH]cn1)C(=O)N1CCC[C@H]1C(=O)N[C@@H](C(=O)O)C(C)C
Rattus norvegicus [6]
  Biological activity: 10
Rattus norvegicus [2]
  ID50: 50 ng min-1 rat-1

## CC[C@H](C)[C@H](NC(=O)[C@H](Cc1ccc(O)cc1)NC(=O)[C@@H](NC(=O)[C@H](CCCN=C(N)N)NC(=O)CNC)C(C)C)C(=O)N[C@@H](Cc1c[nH]cn1)C(=O)N1CCC[C@H]1C(=O)N[C@@H](C(=O)O)c1ccccc1
[1]
  Biological activity: -0%
Rattus norvegicus [2]
  ID50: 3.5 ng min-1 rat-1

## CC[C@H](C)[C@H](NC(=O)C(C)NC(=O)[C@H](Cc1c[nH]cn1)NC(=O)[C@H](NC(=O)[C@@H](Cc1ccc(O)cc1)NC(=O)[C@@H](NC(=O)[C@H](CCCNC(=N)N)NC(=O)[C@@H](N)CC(=O)O)C(C)C)C(C)C)C(=O)O (stereo in doubt)
Rattus norvegicus [2]
  ID50: 0 ng min-1 rat-1

## CC[C@H](C)[C@H](NC(=O)[C@H](Cc1ccc(O)cc1)NC(=O)[C@@H](NC(=O)[C@H](CCCN=C(N)N)NC(=O)CNC)C(C)C)C(=O)N[C@@H](Cc1c[nH]cn1)C(=O)N1CCC[C@H]1C(=O)N[C@H](C(=O)O)c1ccccc1
Oryctolagus cuniculus [8]
  Biological activity: Partial agonist
Rattus norvegicus [9]
  Biological activity: Partial agonist

## CC[C@H](C)[C@H](NC(=O)[C@H](Cc1ccc(O)cc1)NC(=O)[C@@H](NC(=O)[C@H](CCCN=C(N)N)NC(=O)CNC)C(C)C)C(=O)N[C@@H](Cc1c[nH]cn1)C(=O)N1CCC[C@H]1C(=O)N[C@@H](CCc1ccccc1)C(=O)O
Oryctolagus cuniculus [10]
  pA2: Partial agonist
Oryctolagus cuniculus [8]
  Biological activity: Partial agonist
